Published values collected from several papers.
Lines come from different studies, so protocols differ.
Effect on: microbial growth

`CCCCCCCCCCCCN1CCNCC1` gave an MIC of 1.95 µg/mL (Lodderomyces parapsilosis; ATCC22019).
The MIC of `Cc1ccc(C)n1-c1ccc(-c2nnc(-c3ccccc3[N+](=O)[O-])[nH]2)cc1` is reported as 31.2 µg/mL (Aspergillus niger; broth dilution; ATCC6275).
`Cc1ccc2nc(-c3ccc([N+](=O)[O-])cc3)n(Cc3ccccc3)c2c1` gave an MIC of 256 µg/mL (Aspergillus niger; ATCC16404).
For `CCCCCCCCCCCN1CCNCC1`, the MIC was 7.8 µg/mL (Lodderomyces parapsilosis; broth dilution; ATCC22019; 48 h).
The MIC of `O=C(c1cc(O)c(O)c(O)c1)c1cc2ccccc2o1` is reported as 16 µg/mL (Lodderomyces parapsilosis; broth dilution).
`O=C1NN=C(N=Cc2ccc(O)c(O)c2)C1=NNn1c(-c2ccccc2)nc2ccccc2c1=O` has an MIC of 107 µM (Aspergillus niger; broth dilution).
`O=C1/C(=C/c2cc(O)c(O)c(O)c2)Oc2cccc(O)c21` has an MIC of 16 µg/mL (Lodderomyces parapsilosis; broth dilution).
`Cc1cc(C)n(C(=O)c2ccc(-n3c(C)ccc3C)cc2)n1` gave an MIC of > 500 µg/mL (Aspergillus niger; broth dilution; ATCC6275).
For `C=CCn1c(-c2ccc([N+](=O)[O-])cc2)nc2ccccc21`, the MIC was 256 µg/mL (Aspergillus niger; ATCC16404).
With `CCCCCCCCCCCCCN1CCN(CC(O)(Cn2cncn2)c2ccc(F)cc2F)CC1` (stereo not shown) the MIC was < 0.24 µg/mL (Lodderomyces parapsilosis; broth dilution; ATCC22019; 48 h).
The MIC of `Cc1ccc2nc(-c3ccccc3O)[nH]c2c1` is reported as 512 µg/mL (Aspergillus niger; ATCC16404).
For `CCCCCCCCN1CCNCC1`, the MIC was > 31.3 µg/mL (Lodderomyces parapsilosis; broth dilution; ATCC22019; 48 h).
`C=CCn1c(-c2ccc(Cl)cc2)nc2ccccc21` gave an MIC of 512 µg/mL (Aspergillus niger; ATCC16404).
With `Cc1ncc([N+](=O)[O-])n1CCO` the MIC was 1 µg/mL (Bacteroides fragilis; agar dilution; 48 h).
For `CN1CCNCC1`, the MIC was > 31.3 µg/mL (Lodderomyces parapsilosis; broth dilution; ATCC22019; 48 h).
`O=[N+]([O-])c1ccc(-c2nc3ccccc3n2Cc2ccccc2)cc1` has an MIC of 64 µg/mL (Aspergillus niger; ATCC16404).
`CCCCCCCCCCCCCCN1CCNCC1` has an MIC of 0.975 µg/mL (Lodderomyces parapsilosis; ATCC22019).
`Cc1ccc2nc(-c3cccc(O)c3)[nH]c2c1` has an MIC of 128 µg/mL (Aspergillus niger; ATCC16404).
`CC1=NN(CNc2ccc(C(=O)O)cc2)C(=O)C1=NNn1c(-c2ccccc2)nc2ccccc2c1=O` has an MIC of 50.5 µM (Aspergillus niger; broth dilution).
